Assay results as given in PubChem BioAssay AID489030 (Sanford-Burnham Center for Chemical Genomics, 2010).
The campaign covered roughly 330,000 compounds. About 2,400 (0.73%) were called active. The entries come from a sample that favours actives as a whole. Values without a mark were called inactive. How the source made its calls: active means inhibition of at least 40% at 20 µM; inactive means the rest.

molecular target: Apoptotic protease-activating factor 1 (Homo sapiens) (UniProt O14727); experiment: blockers of Apaf-1-driven caspase-3 activation – biochemical, DEVD-Rh110 fluorescence, uHTS, primary screen (AID 489030); conditions: reconstituted apoptosome caspase-3 activity, at 20 µM, stronger effect = higher value;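 further: plate controls were DMSO wells for no effect and DEVD-CHO caspase inhibitor wells for full effect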
Sequence (O14727 whole entry, looked up): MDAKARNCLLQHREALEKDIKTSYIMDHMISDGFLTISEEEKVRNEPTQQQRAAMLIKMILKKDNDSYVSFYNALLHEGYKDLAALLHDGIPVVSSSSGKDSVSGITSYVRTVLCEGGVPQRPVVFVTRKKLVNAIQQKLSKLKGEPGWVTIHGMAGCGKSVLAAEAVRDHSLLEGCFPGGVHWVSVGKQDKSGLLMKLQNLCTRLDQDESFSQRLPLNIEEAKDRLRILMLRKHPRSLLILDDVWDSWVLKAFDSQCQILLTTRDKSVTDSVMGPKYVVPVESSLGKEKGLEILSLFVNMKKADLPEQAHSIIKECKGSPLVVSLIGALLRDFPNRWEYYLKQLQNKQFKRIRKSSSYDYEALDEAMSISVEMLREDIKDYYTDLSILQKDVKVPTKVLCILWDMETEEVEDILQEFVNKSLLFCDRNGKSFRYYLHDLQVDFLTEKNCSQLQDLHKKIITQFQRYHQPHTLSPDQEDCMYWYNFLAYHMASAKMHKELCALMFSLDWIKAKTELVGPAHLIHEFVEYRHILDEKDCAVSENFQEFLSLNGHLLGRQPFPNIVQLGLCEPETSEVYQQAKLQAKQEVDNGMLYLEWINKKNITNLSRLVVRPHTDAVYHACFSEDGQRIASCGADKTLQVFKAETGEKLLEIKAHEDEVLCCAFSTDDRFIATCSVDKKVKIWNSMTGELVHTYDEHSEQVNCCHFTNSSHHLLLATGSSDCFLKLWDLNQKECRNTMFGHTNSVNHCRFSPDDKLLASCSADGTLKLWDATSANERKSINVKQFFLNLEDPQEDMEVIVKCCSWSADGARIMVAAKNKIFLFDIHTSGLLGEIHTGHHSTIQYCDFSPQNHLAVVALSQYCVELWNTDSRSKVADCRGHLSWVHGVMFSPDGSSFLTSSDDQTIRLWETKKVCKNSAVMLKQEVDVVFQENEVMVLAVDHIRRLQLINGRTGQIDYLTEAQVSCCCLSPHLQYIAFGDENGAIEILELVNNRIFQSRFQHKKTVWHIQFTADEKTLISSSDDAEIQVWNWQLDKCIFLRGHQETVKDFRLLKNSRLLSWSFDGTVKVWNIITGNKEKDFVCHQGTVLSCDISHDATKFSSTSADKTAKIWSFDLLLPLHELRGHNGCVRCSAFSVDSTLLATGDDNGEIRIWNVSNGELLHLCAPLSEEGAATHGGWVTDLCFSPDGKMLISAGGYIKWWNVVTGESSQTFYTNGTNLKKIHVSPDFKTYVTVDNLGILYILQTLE
Outline: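 Material: reconstituted apoptosome with Apaf-1, cytochrome c, caspase-9, procaspase-3, dATP / Buffer or medium: pH 7.5 Hepes buffer with CHAPS, BSA, DTT / Also added: cytochrome c with DEVD-Rh110 / Schedule: compound with Apaf-1, dATP, procaspase-3 30 min, then 50 min reaction, room temperature / Technique: rhodamine 110 fluorescence at Ex 480/Em 540 nm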

Row | SMILES | inhibition
1 | Cn1c(O)c(C=NCCN2CCNCC2)c(=O)n(C)c1=O | 6.24%
2 | CCOC(=O)C(O)(c1ccc(NC(=O)c2ccco2)c(OC)c1)C(F)(F)F (stereo not given) | 5.81%
3 | CC(C)c1c(CN(C)C(C)Cc2ccccc2)n(C)n(-c2ccccc2)c1=O (stereo not given) | 9.08%
4 | CC/C(=N\NC(=O)c1ccccc1O)c1c(O)n(Cc2ccccc2)c(=O)[nH]c1=O | -8.27%
5 | C=CCN1C(=O)NC(=O)/C(=C/c2ccc(OCC(=O)Nc3ccc(C)cc3)cc2)C1=O | 8.4%
6 | CCc1nc2ccccc2c(=O)n1-c1cccc(OC)c1 | -11.3%
7 | COC(=O)C1=C(c2c(C)noc2C)C[C@@H]2CC[C@H]1N2C(=O)NCc1ccc2c(c1)OCO2 | 1.57%
8 | CC(=O)NC(=O)NC(C)Cc1ccccc1 (stereo not given) | -10.3%
9 | CC(Cc1ccccc1)NCCC(c1ccccc1)c1ccccc1 (stereo not given) | 41.5% (active)
10 | COc1cc(Cn2c(N)c(C(=O)NCc3ccco3)c3nc4ccccc4nc32)cc(OC)c1OC | 96.1% (active)
11 | O=C(Cc1ccc(Cl)cc1)NCCN1CCN(C(=O)Cc2ccc(Cl)cc2)CC1 | -6.49%
12 | CCOC(=O)c1c(N)n(CCN2CCOCC2)c2nc3ccccc3nc12 | -3.48%
13 | COC(=O)CN1C(=O)C2(C(C(=O)OC)=C(N)Oc3ccccc32)C2=C1CC(C)(C)CC2=O (stereo not given) | -21%
14 | COC(=O)C1=C(c2ccc(F)cc2F)C[C@@H]2CC[C@H]1N2C(=O)NC1CC1 | 3.15%
15 | CCCCCn1c(=O)c(C(=O)NCc2ccccc2)c(O)c2ccccc21 | -34.9%
16 | CCCCCCCCCCCCn1ccc(=N)cc1 | 43.9% (active)
17 | CC(=C1C(=O)c2ccccc2C1=O)N1CCN(CCN=Cc2c(O)n(C)c(=O)n(C)c2=O)CC1 | 1.31%
18 | Cc1cccc(-n2c(O)c(/C=N/N3CCOCC3)c(=O)[nH]c2=S)c1 | 3.6%
19 | CCOc1ccc(CN(CCCl)CCCl)cc1C(=O)OC | -1.62%
20 | CCCCn1c(=O)c(C(=O)Nc2ccccc2Cl)c(O)c2ccccc21 | -6.34%
21 | CNC(=O)N(C)c1nnc(C(C)(C)C)s1 | -10.6%
22 | CCCn1c(C(=O)c2ccccc2OC)nc2ccccc21 | 6.27%
23 | CN(C)C(=O)Oc1ccc(NC(=O)N2CCOCC2)cc1 | -15%
24 | CN(C)/C=C(\C=[N+](C)C)c1[nH]ncc1[N+](=O)[O-] | -1.23%
25 | COC(=O)C1=C(c2ccccc2)C[C@@H]2CC[C@H]1N2C(=O)NCc1ccco1 | 3.27%
26 | CNCC(O)c1cc(F)c(OCc2ccccc2)c(OCc2ccccc2)c1F (stereo not given) | 45.9% (active)
27 | CCCCCn1c(=O)c(C(=O)Nc2c(C)n(C)n(-c3ccccc3)c2=O)c(O)c2ccccc21 | 46.4% (active)
28 | CCOC(=O)c1c(N)n(Cc2ccccc2)c2nc3ccccc3nc12 | 79.9% (active)
29 | CC(Cc1ccccc1)NC=O (stereo not given) | 5.78%
30 | c1ccc2sc(N3CCNCC3)nc2c1 | -11.3%
